Several values for one entry are separate records, joined by “and”; a condition that tells them apart may be missing. Equal entries are not always repeated.
Test system: HEK-293T
Experiment: Multiplex assay against HEK293T;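 on Population Tubulin-Different-Phenotype (%): share of the cells with healthy nuclei that show this phenotype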
Type: toxicity, cell-based
Settings: human
Procedure, shortened: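 Compound was added to live cells that had been stained at seeding with Hoechst33342, BioTracker Green Microtubule Cytoskeleton Dye, MitoTracker Red and Annexin V Alexa Fluor 680, and imaging followed on a CQ1 microscope at 37°C and 5% CO2. CellPathfinder machine-learning gating divided cells into Hoechst high-intensity objects or normal cells, normal cells into healthy, pyknosed or fragmented nuclei, and pyknosed cells into mitotic or apoptotic. Tubulin, mitochondrial-mass and membrane-permeability phenotypes are per cents of healthy-nucleus cells.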

[1] = 12 h, 10 µM, compound concentration 10 uM, replicate 1
[2] = 12 h, 10 µM, compound concentration 10 uM, replicate 2
[3] = 24 h, 10 µM, compound concentration 10 uM, replicate 1
[4] = 24 h, 10 µM, compound concentration 10 uM, replicate 2
[5] = 48 h, 10 µM, compound concentration 10 uM, replicate 1
[6] = 48 h, 10 µM, compound concentration 10 uM, replicate 2
[7] = 12 h, 1 µM, compound concentration 1 uM, replicate 1
[8] = 12 h, 1 µM, compound concentration 1 uM, replicate 2
[9] = 24 h, 1 µM, compound concentration 1 uM, replicate 1
[10] = 24 h, 1 µM, compound concentration 1 uM, replicate 2
[11] = 48 h, 1 µM, compound concentration 1 uM, replicate 1
[12] = 48 h, 1 µM, compound concentration 1 uM, replicate 2

## CCOCCn1cc(C(=O)Nc2ccc(-n3nc(-c4cccnc4)cc3C(F)(F)F)cn2)ccc1=O [BI 1935]
[1]
  Population Fragmented Nuclei (%): 15% and 16% and 10%
  Population Healthy Nuclei (%): 27% and 50% and 70%
  Population Hoechst High Intensity Objects (%): 20% and 15% and 10%
  Population Membrane Permeable-Phenotype (%): 6%
  Population Mitotic Cells (%): 30% and 78% and 83%
  Population Normal (%): 80% and 84% and 89%
  Total Cell Count: 285 and 667 and 651
[2]
  Population Fragmented Nuclei (%): 3% and 7%
  Population Healthy Nuclei (%): 29% and 84% and 87%
  Population Membrane Permeable-Phenotype (%): 3% and 10% and 2%
  Population Mitotic Cells (%): 71% and 84% and 95%
  Population Normal (%): 91% and 96% and 97%
[3]
  Population Fragmented Nuclei (%): 20% and 16% and 10%
  Population Healthy Nuclei (%): 33% and 62% and 81%
  Population Hoechst High Intensity Objects (%): 18% and 14%
  Population Mitotic Cells (%): 29% and 75% and 80%
  Population Normal (%): 81% and 85%
  Total Cell Count: 309 and 632 and 787
[4]
  Population Healthy Nuclei (%): 43% and 88% and 71%
  Population Hoechst High Intensity Objects (%): 2% and 4%
  Population Mitotic Cells (%): 53% and 88% and 98%
  Population Normal (%): 97% and 95%
[5]
  Population Apoptotic (%): 59%
  Population Fragmented Nuclei (%): 22%
  Population Healthy Nuclei (%): 33%
  Population Hoechst High Intensity Objects (%): 17%
  Population Membrane Permeable-Phenotype (%): 2%
  Population Mitochondria Different-Phenotype (%): 89%
  Population Mitotic Cells (%): 40%
  Population Normal (%): 82%
  Population Pyknosed Nuclei (%): 44%
  Population Tubulin-Different-Phenotype (%): 93%
  Total Cell Count: 341
[6]
  Population Apoptotic (%): 33%
  Population Fragmented Nuclei (%): 4%
  Population Healthy Nuclei (%): 61%
  Population Hoechst High Intensity Objects (%): 4%
  Population Membrane Permeable-Phenotype (%): 6%
  Population Mitochondria Different-Phenotype (%): 55%
  Population Mitotic Cells (%): 66%
  Population Normal (%): 95%
  Population Pyknosed Nuclei (%): 33%
  Population Tubulin-Different-Phenotype (%): 79%
  Total Cell Count: 283

## CN(C)C(=O)N[C@H]1CC[C@H](CCN2CCN(c3cccc(Cl)c3Cl)CC2)CC1.Cl [CARIPRAZINE HYDROCHLORIDE]
[7]
  Population Apoptotic (%): 48%
  Population Fragmented Nuclei (%): 12%
  Population Healthy Nuclei (%): 44%
  Population Hoechst High Intensity Objects (%): 13%
  Population Membrane Permeable-Phenotype (%): 1%
  Population Mitochondria Different-Phenotype (%): 88%
  Population Mitotic Cells (%): 51%
  Population Normal (%): 86%
  Population Pyknosed Nuclei (%): 42%
  Population Tubulin-Different-Phenotype (%): 59%
  Total Cell Count: 326
[8]
  Population Apoptotic (%): 20%
  Population Fragmented Nuclei (%): 4%
  Population Healthy Nuclei (%): 42%
  Population Hoechst High Intensity Objects (%): 4%
  Population Membrane Permeable-Phenotype (%): 2%
  Population Mitochondria Different-Phenotype (%): 32%
  Population Mitotic Cells (%): 79%
  Population Normal (%): 95%
  Population Pyknosed Nuclei (%): 53%
  Population Tubulin-Different-Phenotype (%): 24%
  Total Cell Count: 213
[1]
  Population Apoptotic (%): 85%
  Population Fragmented Nuclei (%): 7%
  Population Healthy Nuclei (%): 25%
  Population Hoechst High Intensity Objects (%): 15%
  Population Membrane Permeable-Phenotype (%): 1%
  Population Mitochondria Different-Phenotype (%): 98%
  Population Mitotic Cells (%): 14%
  Population Normal (%): 84%
  Population Pyknosed Nuclei (%): 67%
  Population Tubulin-Different-Phenotype (%): 98%
  Total Cell Count: 285
[2]
  Population Apoptotic (%): 83%
  Population Fragmented Nuclei (%): 4%
  Population Healthy Nuclei (%): 16%
  Population Hoechst High Intensity Objects (%): 6%
  Population Membrane Permeable-Phenotype (%): 6%
  Population Mitochondria Different-Phenotype (%): 96%
  Population Mitotic Cells (%): 16%
  Population Normal (%): 93%
  Population Pyknosed Nuclei (%): 79%
  Population Tubulin-Different-Phenotype (%): 93%
  Total Cell Count: 210
[9]
  Population Apoptotic (%): 46%
  Population Fragmented Nuclei (%): 14%
  Population Healthy Nuclei (%): 57%
  Population Hoechst High Intensity Objects (%): 11%
  Population Membrane Permeable-Phenotype (%): 1%
  Population Mitochondria Different-Phenotype (%): 77%
  Population Mitotic Cells (%): 53%
  Population Normal (%): 88%
  Population Pyknosed Nuclei (%): 27%
  Population Tubulin-Different-Phenotype (%): 55%
  Total Cell Count: 379
[10]
  Population Apoptotic (%): 12%
  Population Fragmented Nuclei (%): 2%
  Population Healthy Nuclei (%): 63%
  Population Hoechst High Intensity Objects (%): 2%
  Population Membrane Permeable-Phenotype (%): 4%
  Population Mitochondria Different-Phenotype (%): 34%
  Population Mitotic Cells (%): 87%
  Population Normal (%): 97%
  Population Pyknosed Nuclei (%): 33%
  Population Tubulin-Different-Phenotype (%): 33%
  Total Cell Count: 275
[3]
  Population Apoptotic (%): 90%
  Population Fragmented Nuclei (%): 11%
  Population Healthy Nuclei (%): 29%
  Population Hoechst High Intensity Objects (%): 14%
  Population Membrane Permeable-Phenotype (%): 0%
  Population Mitochondria Different-Phenotype (%): 98%
  Population Mitotic Cells (%): 9%
  Population Normal (%): 85%
  Population Pyknosed Nuclei (%): 59%
  Population Tubulin-Different-Phenotype (%): 100%
  Total Cell Count: 289
[4]
  Population Apoptotic (%): 87%
  Population Fragmented Nuclei (%): 3%
  Population Healthy Nuclei (%): 37%
  Population Hoechst High Intensity Objects (%): 7%
  Population Membrane Permeable-Phenotype (%): 2%
  Population Mitochondria Different-Phenotype (%): 97%
  Population Mitotic Cells (%): 12%
  Population Normal (%): 92%
  Population Pyknosed Nuclei (%): 58%
  Population Tubulin-Different-Phenotype (%): 96%
  Total Cell Count: 241
[11]
  Population Apoptotic (%): 29%
  Population Fragmented Nuclei (%): 9%
  Population Healthy Nuclei (%): 78%
  Population Hoechst High Intensity Objects (%): 7%
  Population Membrane Permeable-Phenotype (%): 0%
  Population Mitochondria Different-Phenotype (%): 37%
  Population Mitotic Cells (%): 70%
  Population Normal (%): 92%
  Population Pyknosed Nuclei (%): 12%
  Total Cell Count: 609
[12]
  Population Apoptotic (%): 10%
  Population Fragmented Nuclei (%): 6%
  Population Healthy Nuclei (%): 80%
  Population Hoechst High Intensity Objects (%): 2%
  Population Membrane Permeable-Phenotype (%): 2%
  Population Mitochondria Different-Phenotype (%): 15%
  Population Mitotic Cells (%): 89%
  Population Normal (%): 97%
  Population Pyknosed Nuclei (%): 13%
  Population Tubulin-Different-Phenotype (%): 35%
  Total Cell Count: 516
[5]
  Population Apoptotic (%): 78%
  Population Fragmented Nuclei (%): 16%
  Population Healthy Nuclei (%): 41%
  Population Hoechst High Intensity Objects (%): 15%
  Population Membrane Permeable-Phenotype (%): 0%
  Population Mitochondria Different-Phenotype (%): 99%
  Population Mitotic Cells (%): 21%
  Population Normal (%): 84%
  Population Pyknosed Nuclei (%): 42%
  Population Tubulin-Different-Phenotype (%): 94%
  Total Cell Count: 342
[6]
  Population Apoptotic (%): 82%
  Population Fragmented Nuclei (%): 7%
  Population Healthy Nuclei (%): 51%
  Population Hoechst High Intensity Objects (%): 6%
  Population Mitochondria Different-Phenotype (%): 95%
  Population Mitotic Cells (%): 17%
  Population Normal (%): 93%
  Population Pyknosed Nuclei (%): 41%
  Population Tubulin-Different-Phenotype (%): 92%
  Total Cell Count: 274
